Screening results as filed in PubChem.
Sampled rows, rich in hits. Any-hit rate of the full collection: about 3.3%.
ATG4B inh: blocks human ATG4B protease cleavage of LC3 substrate. ATG4B cleavage of LC3-PLA2, NBD-HPC fluorescence, 1 h. inhibition, % at 8.33 µM. 0.51% of 340,000 active; in the data active means inhibition above about 40%
Target sequence (Q9Y4P1 whole entry, looked up): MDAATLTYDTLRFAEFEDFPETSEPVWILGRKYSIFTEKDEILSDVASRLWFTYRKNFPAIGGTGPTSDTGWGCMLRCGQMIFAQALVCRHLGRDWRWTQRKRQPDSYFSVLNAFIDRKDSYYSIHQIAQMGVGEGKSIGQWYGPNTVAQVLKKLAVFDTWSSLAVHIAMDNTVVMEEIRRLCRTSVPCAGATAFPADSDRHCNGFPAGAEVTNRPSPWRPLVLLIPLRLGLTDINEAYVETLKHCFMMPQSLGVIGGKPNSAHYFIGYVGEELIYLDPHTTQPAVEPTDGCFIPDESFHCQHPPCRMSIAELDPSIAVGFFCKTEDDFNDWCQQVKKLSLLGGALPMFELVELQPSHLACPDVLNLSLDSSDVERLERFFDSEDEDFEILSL
ABCB6 inh MLPCN: blocks the human ABCB6 transporter. Q9NP58. K562-ABCB6 porphyrin accumulation, flow cytometry, 1 h; stronger effect = lower value. fluorescence ratio to DMSO, % at 10 µM. 0.19% of 360,000 active;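 active means fluorescence ratio to DMSO below 75%, the collection mean minus 3 SD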;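 further: signal is porphyrin accumulated inside mitochondria; lower ratio means ABCB6 inhibition with less porphyrin fluorescence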
CendR NRP1 mod: alters CendR peptide binding to human NRP-1; AID 602438; inhibition, % at 25 µM; FAM-RPARPAR peptide binding to NRP-1, fluorescence polarization; O14786; 0.85% of 360,000 active;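 active means inhibition or corrected inhibition above about 18%, plus a signal ratio from 0.5 to 1.5, limit read from the data, passing the limit was not always enough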
Arr AP2 block: blocks beta-arrestin peptide binding to AP2 adaptin; FITC-arrestin peptide / GST-AP2 beads, flow cytometry; AP2 beta2 appendage carries R879A mutation; inhibition, % at 10 µM; 0.31% of 340,000 active; AID 504490;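 active means inhibition above a set limit, near 3 SD of compounds lacking own fluorescence, cut at about 54% in these data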
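Material – AP2 appendage R879A on GSH beads · Buffer or medium – PBS with 0.05% Tween 20 and 0.1% BSA · Probe or stimulus – fluorescein-tagged arrestin peptide at 50 nM final · Incubation – compound with beads 12 min RT, then probe 1 h RT · Detection – high-throughput flow cytometry of beads, ex 488, em 535 nm · Evaluation – percent response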
Myeloid diff 2: compounds promoting myeloid differentiation. calls only at 10 µM. AID 624256. ER-HoxA9 myeloid progenitors, lysozyme-GFP differentiation, flow cytometry. 1% of 360,000 active;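 active means normalized GFP-positive differentiation at or above the plate's own cutoff, the solvent-only control mean plus 3 SD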;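 further: cells exposed to compound for four days before flow analysis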
Granule exo inh: blocks lytic granule exocytosis; TALL-104 LAMP-1 surface exposure, flow cytometry; cells stimulated with thapsigargin and PMA; inhibition, % at 10 µM; 0.66% of 360,000 active;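 active means inhibition above about 55%, limit read from the data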
Hits are given with their value.

What do the screens show for `O=C(N1CCCCCC1)N1CCN(C(=O)N2CCCCC2)CC1`?
ATG4B inh: inactive; ABCB6 inh MLPCN: inactive; CendR NRP1 mod: 28; Arr AP2 block: inactive; Myeloid diff 2: inactive; Granule exo inh: inactive

Results for N#Cc1c(N)nc(Sc2ccc(Cl)cc2)c(C#N)c1-c1ccccc1Cl ?
ATG4B inh: inactive; ABCB6 inh MLPCN: inactive; CendR NRP1 mod: inactive; Arr AP2 block: inactive; Myeloid diff 2: active; Granule exo inh: 79

How did CCN(C(=O)COC(=O)c1ccc2ccccc2n1)c1c(N)n(Cc2ccccc2)c(=O)[nH]c1=O do in these assays?
ATG4B inh: inactive; ABCB6 inh MLPCN: inactive; CendR NRP1 mod: inactive; Arr AP2 block: inactive; Myeloid diff 2: inactive; Granule exo inh: inactive

Results for Cc1c(S(=O)(=O)N2CCCC(C(=O)O)C2)cnn1C (centres undefined) ?
ATG4B inh: inactive; ABCB6 inh MLPCN: inactive; CendR NRP1 mod: 22; Arr AP2 block: inactive; Myeloid diff 2: inactive; Granule exo inh: inactive

Results for Oc1ccc(Cl)cc1C=NCCc1ccccc1 ?
ATG4B inh: 43; ABCB6 inh MLPCN: inactive; CendR NRP1 mod: inactive; Arr AP2 block: inactive; Myeloid diff 2: inactive; Granule exo inh: inactive

Results for COc1ccc(C(=O)Nc2ccc(S(=O)(=O)Nc3onc(C)c3C)cc2)c(OC)c1 ?
ATG4B inh: inactive; ABCB6 inh MLPCN: inactive; CendR NRP1 mod: inactive; Arr AP2 block: inactive; Myeloid diff 2: inactive; Granule exo inh: inactive

What do the screens show for `O=C1CCc2cc(S(=O)(=O)NC3CCCCC3)cc3c2N1CC3`?
ATG4B inh: inactive; ABCB6 inh MLPCN: inactive; CendR NRP1 mod: inactive; Arr AP2 block: inactive; Myeloid diff 2: inactive; Granule exo inh: inactive

Results for COCC(C)OC(=O)C(C#N)c1nc2ccccc2nc1N1CCN(Cc2ccccc2)CC1 (centres undefined) ?
ATG4B inh: inactive; ABCB6 inh MLPCN: inactive; CendR NRP1 mod: inactive; Arr AP2 block: inactive; Myeloid diff 2: inactive; Granule exo inh: inactive

How did CC1Cc2ccccc2N1C(=O)Cn1cc(C(F)(F)F)ccc1=O (centres undefined) do in these assays?
ABCB6 inh MLPCN: inactive; CendR NRP1 mod: inactive; Myeloid diff 2: inactive; Granule exo inh: inactive

Results for N#C/C(=C\c1ccc(-c2ccc([N+](=O)[O-])cc2Br)o1)C(=O)N1CCN(c2ccccc2)CC1 ?
ATG4B inh: inactive; ABCB6 inh MLPCN: inactive; CendR NRP1 mod: inactive; Arr AP2 block: inactive; Myeloid diff 2: inactive; Granule exo inh: inactive

How did Cc1noc(C)c1S(=O)(=O)N1CCC(C(N)=O)CC1 do in these assays?
ATG4B inh: inactive; ABCB6 inh MLPCN: inactive; CendR NRP1 mod: inactive; Arr AP2 block: inactive; Myeloid diff 2: inactive; Granule exo inh: inactive

How did N#Cc1cccc(C(=O)OCC(=O)c2ccc3c(c2)NC(=O)CO3)c1 do in these assays?
ATG4B inh: inactive; ABCB6 inh MLPCN: inactive; CendR NRP1 mod: inactive; Arr AP2 block: inactive; Myeloid diff 2: inactive; Granule exo inh: inactive

Results for O=C(NC1CCCCC1)c1cccc2c1C(=O)c1ccc(N3CCCC3)cc1S2(=O)=O ?
ATG4B inh: inactive; ABCB6 inh MLPCN: inactive; CendR NRP1 mod: inactive; Arr AP2 block: inactive; Myeloid diff 2: inactive; Granule exo inh: inactive

What do the screens show for `CC(=O)c1ccc(OCCCC(=O)Nc2ccc(S(=O)(=O)N3CCOCC3)cc2)cc1`?
ATG4B inh: inactive; ABCB6 inh MLPCN: inactive; CendR NRP1 mod: inactive; Arr AP2 block: inactive; Myeloid diff 2: inactive; Granule exo inh: inactive

How did Nc1nc2ccccc2[nH]1 do in these assays?
ATG4B inh: inactive; ABCB6 inh MLPCN: inactive; CendR NRP1 mod: inactive; Arr AP2 block: inactive; Myeloid diff 2: inactive; Granule exo inh: inactive

How did O=S(=O)(NCCc1ccncc1)c1ccc(F)cc1 do in these assays?
ATG4B inh: inactive; ABCB6 inh MLPCN: inactive; CendR NRP1 mod: inactive; Arr AP2 block: inactive; Myeloid diff 2: inactive; Granule exo inh: inactive

How did Cc1nnc(-c2cccc(Br)c2)c2cn(-c3ccccc3)nc12 do in these assays?
ATG4B inh: inactive; ABCB6 inh MLPCN: inactive; CendR NRP1 mod: inactive; Arr AP2 block: inactive; Myeloid diff 2: active; Granule exo inh: inactive

Results for O=C(C[n+]1ccccc1)N/N=C/c1ccccc1Cl ?
ATG4B inh: inactive; ABCB6 inh MLPCN: inactive; CendR NRP1 mod: 26; Arr AP2 block: inactive; Myeloid diff 2: inactive; Granule exo inh: inactive

What do the screens show for `O=C(N=C1SC2CS(=O)(=O)CC2N1c1ccccc1Cl)C1CCCO1` (centres undefined)?
ATG4B inh: inactive; ABCB6 inh MLPCN: inactive; CendR NRP1 mod: inactive; Arr AP2 block: inactive; Myeloid diff 2: inactive; Granule exo inh: inactive
